The values below come from ChEMBL document CHEMBL4049418, “6-OH-Phenanthroquinolizidine Alkaloid and Its Derivatives Exert Potent Anticancer Activity by Delaying S Phase Progression” (J Med Chem, 2017).

The subject of one data set is A549. Description: Antiproliferative activity against human A549 cells assessed as reduction in viability after 72 hrs by SRB assay. Format: functional, cell-based. The following applies: A549, 72 h. In outline:
(§1)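 Cells seeded and dosed in triplicate for 72 h. Suspension lines (HL-60, K-562, K562/ADR, HL-60/MX2) were read by MTT: 5 mg/mL MTT stock added, 4 h at 37 °C, formazan dissolved in 10% SDS/5% isobutanol/10 mM HCl, A570. Adherent lines were read by SRB: fixed with cold 10% TCA, stained with 0.4% SRB in 1% acetic acid, A540. IC50 from four-parameter logistic fit; mean of ≥3 independent experiments.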

A further data set relates to Bel-7402. Description: Antiproliferative activity against human Bel7402 cells assessed as reduction in viability after 72 hrs by SRB assay. Format: functional, cell-based. The following applies: Bel-7402, 72 h. In outline:
as §1
For orientation: In SRB staining, fixed cells bind dye roughly in proportion to their protein.

The next data set has as its system K562. Description: Antiproliferative activity against human K562 cells after 72 hrs by MTT assay. Format: functional, cell-based. To be noted: K562, 72 h. An outline of the steps:
as §1
A general note: Tetrazolium assays rely on reduction of a dye to a coloured formazan, in cell work by metabolically active cells.

In a further data set the test system is K562/Adr. The data set is described as follows: Antiproliferative activity against human K562/ADR cells after 72 hrs by MTT assay. Format: functional, cell-based. An outline of the steps:
as §1

Data set [1] can be described thus: Resistance factor, ratio of IC50 for human K562/ADR cells to IC50 for human K562 cells. Format: functional. In outline:
(§2)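 72 h treatment in triplicate; suspended lines (HL-60, K-562, K562/ADR, HL-60/MX2) read by MTT (4 h, SDS/isobutanol/HCl solubilization, 570 nm); adherent KB and KB/VCR (MEM, 10% FBS) by SRB after TCA fixation (540 nm); IC₅₀ by four-parameter logistic fit, mean of ≥3 independent experiments.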

The next data set has as its system KB. The data set is described as follows: Antiproliferative activity against human KB cells after 72 hrs by SRB assay. Format: functional, cell-based. An outline of the steps: as §1
Data set [2] is described as follows: Antiproliferative activity against human KB/VCR cells after 72 hrs by SRB assay. Format: functional, cell-based. In outline:
as §1

The nature of data set [3]: Resistance factor, ratio of IC50 for human KB/VCR cells to IC50 for human KB cells. Format: functional. An outline of the steps: as §2
The test system of the next data set is HL-60. Description: Antiproliferative activity against human HL60 cells after 72 hrs by MTT assay. Format: functional, cell-based. To be noted: HL-60, 72 h. In outline: as §1
The test system of another data set is HL60/MX2. The data set is described as follows: Antiproliferative activity against human HL60/MX2 cells after 72 hrs by MTT assay. Format: functional, cell-based. To be noted: HL60/MX2, 72 h. An outline of the steps: as §1
A short description of data set [4]: Resistance factor, ratio of IC50 for human HL60/MX2 cells to IC50 for human HL60 cells. Format: functional. In outline:
as §2

Another data set has as its system MRC5. Description: Antiproliferative activity against human MRC5 cells assessed as reduction in viability after 72 hrs by SRB assay. Format: cell-based. The following applies: MRC5, 72 h. In outline:
as §1

Data set [5] is described as follows: Antiproliferative activity against human MRC9 cells assessed as reduction in viability after 72 hrs by SRB assay. Format: cell-based. The following applies: MRC9, 72 h. An outline of the steps: as §1
The subject of another data set is L02. Description: Antiproliferative activity against human LO2 cells assessed as reduction in viability after 72 hrs by SRB assay. Format: cell-based. The following applies: L02, 72 h. An outline of the steps: as §1
Data set [6] can be described thus: Selectivity ratio of IC50 for human MRC5 cells to IC50 for human A549 cells. An outline of the steps:
(§3)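 SRB assay: A549 (F-12, 10% FBS) and MRC-5/MRC-9 (EMEM, 10% FBS) treated in triplicate 72 h, fixed with ice-cold 10% TCA, stained with 0.4% SRB in 1% acetic acid, absorbance 540 nm; IC₅₀ by four-parameter logistic fit, mean of ≥3 independent experiments.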

The nature of data set [7]: Selectivity ratio of IC50 for human MRC9 cells to IC50 for human A549 cells. An outline of the steps:
as §3

Data set [8] in a line: Cytotoxicity against Sprague-Dawley rat primary neuronal cells assessed as reduction in cell viability after 24 hrs by MTT assay. Format: cell-based.
A short description of data set [9]: Cytotoxicity against Sprague-Dawley rat primary neuronal cells assessed as reduction in cell viability at 300 nM after 24 hrs by MTT assay. Format: cell-based. The following applies: read-out: INH.

SMILES strings stand for the structures.

For the compound `COc1cc2c3c(c4ccc(OC(=O)C(C)(C)C)cc4c2cc1OC)CN1CCCCC1C3` (centres undefined), the IC50 (as a rule, the concentration at which inhibition is half-maximal) was 103 nM in the data set on A549 and 136 nM in the data set with Bel-7402.
For `COc1cc2c3c(c4ccc(O)cc4c2cc1OC)CN1CCCCC1C3O` (racemic), the figures for the half-maximal inhibitory concentration (IC50) in the data set on A549 and in the data set with Bel-7402 were 12 nM and 8 nM, respectively.
In the case of `COc1cc2c3c(c4ccc(OCC(N)=O)cc4c2cc1OC)CN1CCCCC1C3` (centres undefined), the IC50 in the data set on A549 turned out to be 16 nM; in the data set on Bel-7402, 14 nM.
On to `COc1cc2c3c(c4ccc(OC(=O)c5cccnc5)cc4c2cc1OC)CN1CCCCC1C3` (centres undefined), for which the figures for the IC50 with A549 and in the data set with Bel-7402 were 277 nM and 238 nM, respectively.
Consider `COc1cc2c3c(c4ccc(OC(=O)c5cccc6nnsc56)cc4c2cc1OC)CN1CCCCC1C3` (centres undefined), for which the results for the half-inhibitory concentration (IC50) in the data set on A549 and in the data set on Bel-7402 were 29 nM and 20 nM, respectively.
`COc1cc2c3c(c4ccc(OC(=O)c5cccs5)cc4c2cc1OC)CN1CCCCC1C3` (centres undefined): the results for the IC50 with A549 and in the data set on Bel-7402 were 115 nM and 79 nM, respectively.
As to `COc1cccc2c1C(=O)c1c(O)c3c(c(O)c1C2=O)C[C@@](O)(C(=O)CO)C[C@@H]3O[C@H]1C[C@H](N)[C@H](O)[C@H](C)O1.Cl` [DOXORUBICIN HYDROCHLORIDE], the results for the IC50 in the data set with K562 and in the data set on K562/Adr were 77.7 nM and 3310 nM, respectively. The “Ratio IC50” value in data set [1] was 42.6.
With `CC[C@]1(O)C[C@H]2CN(CCc3c([nH]c4ccccc34)[C@@](C(=O)OC)(c3cc4c(cc3OC)N(C=O)[C@H]3[C@@](O)(C(=O)OC)[C@H](OC(C)=O)[C@]5(CC)C=CCN6CC[C@]43[C@@H]65)C2)C1` [VINCRISTINE], the IC50 in the data set on KB worked out at 0.2 nM; in [2], 239 nM. Also, in data set [3], the “Ratio IC50” value was 1193.5.
`COc1cc2c3c(c4ccc(OCC#N)cc4c2cc1OC)CN1CCCC[C@H]1C3`: the IC50 in the data set on A549 was 12.9 nM; in the data set on Bel-7402, 25.8 nM.
With `COc1cc2c3c(c4ccc(OC(=O)c5ccco5)cc4c2cc1OC)CN1CCCCC1C3` (centres undefined), the results for the IC50 in the data set on A549 and in the data set on Bel-7402 were 52 nM and 59 nM, respectively.
On to `Cl.Cl.O=C1c2c(O)ccc(O)c2C(=O)c2c(NCCNCCO)ccc(NCCNCCO)c21` [MITOXANTRONE HYDROCHLORIDE], for which the figures for the IC50 with HL-60 and in the data set with HL60/MX2 were 7.2 nM and 351 nM, respectively. The “Ratio IC50” value in data set [4] was 48.7.
For the compound `C#CCOc1ccc2c3c(c4cc(OC)c(OC)cc4c2c1)CC1CCCCN1C3` (centres undefined), the IC50 in the data set on A549 was 30 nM; with Bel-7402, 33 nM.
As for `COc1cc2c3c(c4ccc(O)cc4c2cc1OC)CN1CCCC[C@H]1C3`, the IC50 came out at 182 nM in the data set on A549 and 320 nM with Bel-7402.
On to `CCOC(=O)COc1ccc2c3c(c4cc(OC)c(OC)cc4c2c1)CC1CCCCN1C3` (centres undefined), for which the IC50 in the data set on A549 amounted to 458 nM; in the data set on Bel-7402, 411 nM.
Take `COc1cc2c3c(c4ccc(OCC#N)cc4c2cc1OC)CN1CCCC[C@@H]1C3`: the IC50 in the data set with A549 is 0.8 nM; with Bel-7402, 2.4 nM; in the data set with MRC5 it was 3.2 nM; in data set [5], 2.7 nM; in the data set on L02, 3.9 nM. In addition, the “Ratio IC50” value in data set [6] and in data set [7] was 3 - 4 throughout. In addition, the “inhibition (INH)” value in [8] was “Dose-dependent effect”. In data set [9], the cytotoxicity at 24 h, 0.3 µM is 50%.
Take `COc1cc2c3c(c4ccc(O)cc4c2cc1OC)CN1CCCCC1C3` (racemic): the IC50 in the data set on A549 lay within 1.2 to 2.9 nM; in the data set with Bel-7402 it was 3.4 to 3.5 nM.
With `COc1cc2c3c(c4ccc(OC(=O)C5CCCCC5)cc4c2cc1OC)CN1CCCCC1C3` (centres undefined), the figures for the IC50 with A549 and in the data set on Bel-7402 were 191 nM and 115 nM, respectively.
Take `COc1cc2c3c(c4ccc(OCc5ccccc5)cc4c2cc1OC)CN1CCCCC1C3O` (racemic): the values for the IC50 in the data set on A549 and with Bel-7402 were 1530 nM and 917 nM, respectively.
The matching figures for `COc1cc2c3c(c4ccc(OC(C)=O)cc4c2cc1OC)CN1CCCCC1C3` (centres undefined): 22 nM and 23 nM.
Take `COc1cc2c3c(c4ccc(OCCOC(=O)[C@H](C)N)cc4c2cc1OC)CN1CCCCC1C3` (some centres undefined): the IC50 in the data set on A549 is 49 nM; in the data set on Bel-7402, 47 nM.
On to `COc1cc2c3c(c4ccc(OC(=O)C5CC5)cc4c2cc1OC)CN1CCCCC1C3` (centres undefined), for which the IC50 in the data set on A549 stood at 30 nM; in the data set on Bel-7402, 29 nM.
In the case of `COc1cc2c3c(c4ccc(OCC#N)cc4c2cc1OC)CN1CCCCC1C3` (racemic), the results for the IC50 in the data set with A549 and in the data set with Bel-7402 were 1 to 3 nM and 2.2 to 6 nM, respectively.
